How the values were obtained:
Homo sapiens [1] = species on record: Homo sapiens; test: Total clearance per kg of total body weight in morbidly obese human at 461 mg infused over 30 mins; type: ADME, organism-based; conditions: in vivo, iv, 0.5 h
How it was run: (§1)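 Adult females received 4 mg/kg daptomycin by total body weight, IV over 30 min. Plasma sampled to 24 h and assayed by HPLC-UV at 214 nm. Total clearance = dose/AUC0-∞ (trapezoidal AUC0-24 plus C24/kel). Normalized to total body weight, ideal body weight (45.5 + 2.3 × inches over 5 ft) or fat-free weight from bioelectric impedance.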

[2] = Cmax in morbidly obese human at 461 mg infused over 30 mins; type: ADME, organism-based; design: dose 461 mg; conditions: in vivo, iv
[3] = Renal clearance per kg of fat-free weight in morbidly obese human at 461 mg infused over 30 mins; type: ADME, organism-based, Kidney; conditions: in vivo, iv, read-out: CL_renal (converted)
How it was run: (§2)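 Adult females were given a single 30-min IV infusion (4 mg/kg total body weight). Bladder voided before dosing, then urine collected for 24 h. Urine and plasma assayed by HPLC-UV at 214 nm. Renal clearance = 24-h urinary amount / plasma AUC0-24. Normalized to total body weight, ideal body weight or bioimpedance fat-free weight.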

Homo sapiens [4] = species on record: Homo sapiens; test: Total clearance per kg of ideal body weight in morbidly obese human at 461 mg infused over 30 mins; type: ADME, organism-based; conditions: in vivo, iv, 0.5 h; how it was run: as §1
[5] = Renal clearance in normal weight human at 236 mg infused over 30 mins; type: ADME, organism-based, Kidney; conditions: in vivo, iv, read-out: CL_renal (converted); how it was run: as §2
Homo sapiens [6] = species on record: Homo sapiens; test: Volume of distribution per kg of total body weight in normal weight human at 236 mg infused over 30 mins; type: ADME, organism-based; conditions: in vivo, iv, 0.5 h
Homo sapiens [7] = species on record: Homo sapiens; test: Volume of distribution per kg of fat-free weight in morbidly obese human at 461 mg infused over 30 mins; type: ADME, organism-based; conditions: in vivo, iv, 0.5 h
[8] = AUC (0 to infinity) in morbidly obese human at 461 mg infused over 30 mins; type: ADME, organism-based; design: dose 461 mg, time infinity; conditions: plasma, iv
How it was run: (§3)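 Single 30-min IV infusion at 4 mg/kg total body weight in adult females. Plasma sampled at 0.5, 1, 1.5, 2, 4, 8, 12 and 24 h and assayed by HPLC-UV at 214 nm. kel came from log-linear regression, giving t1/2 = ln2/kel. AUC0-∞ is the linear-trapezoidal AUC0-24 plus C24/kel.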

[9] = Renal clearance per kg of total body weight in morbidly obese human at 461 mg infused over 30 mins; type: ADME, organism-based, Kidney; conditions: in vivo, iv, read-out: CL_renal (converted); how it was run: as §2
Homo sapiens [10] = species on record: Homo sapiens; test: Total clearance per kg of total body weight in normal weight human at 236 mg infused over 30 mins; type: ADME, organism-based; conditions: in vivo, iv, 0.5 h; how it was run: as §1
[11] = AUC (0 to infinity) in normal weight human at 236 mg infused over 30 mins; type: ADME, organism-based; design: dose 236 mg, time infinity; conditions: plasma, iv; how it was run: as §3
[12] = Cmin in normal weight human at 236 mg infused over 30 mins after 24 hrs; type: ADME, organism-based; conditions: in vivo, iv, read-out: Cmin
[13] = Half life in morbidly obese human at 461 mg infused over 30 mins; type: ADME, organism-based; conditions: in vivo, iv; how it was run: as §3
[14] = Volume of distribution in normal weight human at 236 mg infused over 30 mins; type: ADME, organism-based; conditions: in vivo, iv
Homo sapiens [15] = species on record: Homo sapiens; test: Volume of distribution per kg of fat-free weight in normal weight human at 236 mg infused over 30 mins; type: ADME, organism-based; conditions: in vivo, iv, 0.5 h
Homo sapiens [16] = species on record: Homo sapiens; test: Total clearance per kg of fat-free weight in normal weight human at 236 mg infused over 30 mins; type: ADME, organism-based; conditions: in vivo, iv, 0.5 h; how it was run: as §1
[17] = Half life in normal weight human at 236 mg infused over 30 mins; type: ADME, organism-based; conditions: in vivo, iv; how it was run: as §3
[18] = Cmax in human at 4 mg/kg of total body weight; type: ADME, organism-based; design: dose 4 mg/kg; conditions: in vivo
[19] = Renal clearance per kg of ideal body weight in morbidly obese human at 461 mg infused over 30 mins; type: ADME, organism-based, Kidney; conditions: in vivo, iv, read-out: CL_renal (converted); how it was run: as §2
[20] = Renal clearance per kg of fat-free weight in normal weight human at 236 mg infused over 30 mins; type: ADME, organism-based, Kidney; conditions: in vivo, iv, read-out: CL_renal (converted); how it was run: as §2
Homo sapiens [21] = species on record: Homo sapiens; test: Total clearance per kg of ideal body weight in normal weight human at 236 mg infused over 30 mins; type: ADME, organism-based; conditions: in vivo, iv, 0.5 h; how it was run: as §1
[22] = Volume of distribution in morbidly obese human at 461 mg infused over 30 mins; type: ADME, organism-based; conditions: in vivo, iv
[23] = Renal clearance per kg of ideal body weight in normal weight human at 236 mg infused over 30 mins; type: ADME, organism-based, Kidney; conditions: in vivo, iv, read-out: CL_renal (converted); how it was run: as §2
Homo sapiens [24] = species on record: Homo sapiens; test: Total clearance per kg of fat-free weight in morbidly obese human at 461 mg infused over 30 mins; type: ADME, organism-based; conditions: in vivo, iv, 0.5 h; how it was run: as §1
[25] = Cmin in morbidly obese human at 461 mg infused over 30 mins after 24 hrs; type: ADME, organism-based; conditions: in vivo, iv, read-out: Cmin
[26] = Total clearance in normal weight human at 236 mg infused over 30 mins; type: ADME, organism-based; conditions: in vivo, iv; how it was run: as §1
[27] = Protein binding in morbidly obese human serum at 461 mg infused over 30 mins; type: ADME, cell-free; conditions: iv, read-out: PB (converted)
How it was run: (§4)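 Serum (separator tubes) was drawn at 0.5, 2 and 8 h after a single 30-min IV infusion of 4 mg/kg (total body weight) in adult females. Samples were spun at 1,500 × g for 10 min and stored at −80°C. Binding was measured by equilibrium dialysis, solid-phase extraction and LC-MS, linear over 1–250 μg/ml.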

Homo sapiens [28] = species on record: Homo sapiens; test: Volume of distribution per kg of ideal body weight in morbidly obese human at 461 mg infused over 30 mins; type: ADME, organism-based; conditions: in vivo, iv, 0.5 h
[29] = Cmax in normal weight human at 236 mg infused over 30 mins; type: ADME, organism-based; design: dose 236 mg; conditions: in vivo, iv
Homo sapiens [30] = species on record: Homo sapiens; test: Volume of distribution per kg of ideal body weight in normal weight human at 236 mg infused over 30 mins; type: ADME, organism-based; conditions: in vivo, iv, 0.5 h
Homo sapiens [31] = species on record: Homo sapiens; test: Volume of distribution per kg of total body weight in morbidly obese human at 461 mg infused over 30 mins; type: ADME, organism-based; conditions: in vivo, iv, 0.5 h
[32] = Protein binding in normal weight human serum at 236 mg infused over 30 mins; type: ADME, cell-free; conditions: iv, read-out: PB (converted); how it was run: as §4
[33] = Total clearance in morbidly obese human at 461 mg infused over 30 mins; type: ADME, organism-based; conditions: in vivo, iv; how it was run: as §1
[34] = Renal clearance in morbidly obese human at 461 mg infused over 30 mins; type: ADME, organism-based, Kidney; conditions: in vivo, iv, read-out: CL_renal (converted); how it was run: as §2
[35] = Renal clearance per kg of total body weight in normal weight human at 236 mg infused over 30 mins; type: ADME, organism-based, Kidney; conditions: in vivo, iv, read-out: CL_renal (converted); how it was run: as §2

CCCCCCCCCC(=O)N[C@@H](Cc1c[nH]c2ccccc12)C(=O)N[C@H](CC(N)=O)C(=O)N[C@@H](CC(=O)O)C(=O)N[C@@H]1C(=O)NCC(=O)N[C@@H](CCCN)C(=O)N[C@@H](CC(=O)O)C(=O)N[C@H](C)C(=O)N[C@@H](CC(=O)O)C(=O)NCC(=O)N[C@H](CO)C(=O)N[C@@H]([C@H](C)CC(=O)O)C(=O)N[C@@H](CC(=O)c2ccccc2N)C(=O)O[C@@H]1C
CL (Homo sapiens [1]): 0.0071 L/h
Cmax [2]: 67300 ng/mL
CL renal at 0.5 h [3]: 0.153 mL/min
CL (Homo sapiens [4]): 0.016 L/h
CL renal at 0.5 h [5]: 9.83 mL/min
Vd (Homo sapiens [6]): 0.13 L
Vd (Homo sapiens [7]): 0.18 L
AUC(0-inf) [8]: 581 µg·h/mL
CL renal at 0.5 h [9]: 0.0733 mL/min
CL (Homo sapiens [10]): 0.012 L/h
AUC(0-inf) [11]: 346 µg·h/mL
concentration at 24 h [12]: 3390 ng/mL
half-life [13]: 8.68 h
Vd [14]: 7.69 L
Vd (Homo sapiens [15]): 0.18 L
CL (Homo sapiens [16]): 0.016 L/h
half-life [17]: 7.72 h
Cmax [18]: 42300 ng/mL
CL renal at 0.5 h [19]: 0.16 mL/min
CL renal at 0.5 h [20]: 0.217 mL/min
CL (Homo sapiens [21]): 0.013 L/h
Vd [22]: 10 L
CL renal at 0.5 h [23]: 0.165 mL/min
CL (Homo sapiens [24]): 0.015 L/h
concentration at 24 h [25]: 6550 ng/mL
clearance [26]: 12.2 mL/min
fraction unbound at 0.5 h [27]: 0.112
Vd (Homo sapiens [28]): 0.19 L
Cmax [29]: 42300 ng/mL
Vd (Homo sapiens [30]): 0.14 L
Vd (Homo sapiens [31]): 0.09 L
fraction unbound at 0.5 h [32]: 0.1
clearance [33]: 13.7 mL/min
CL renal at 0.5 h [34]: 8.33 mL/min
CL renal at 0.5 h [35]: 0.158 mL/min
